In brackets after ≈: the same amount, converted by molar mass.
Experiments:
[1] = system: Candida albicans; experiment: Inhibition of biofilm formation of Candida albicans SC5314 incubated for 48 hrs by XTT assay; format: functional, organism-based; settings: SC5314, 48 h
Procedure, shortened: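 SC5314 pregrown in BHI overnight at 37 °C, washed, and seeded at 2.5 × 10^3 cells/mL in RPMI-1640/MOPS pH 7.0 with diluted compounds (DMSO ≤1% v/v final) for 48 h at 37 °C. Nonadherent cells were removed by two PBS washes and fresh medium added. Biofilm was quantified by XTT at A492. IC50 = concentration at 50% of maximal biofilm formation. Triplicate wells, three separate occasions.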

[2] = system: Candida albicans; experiment: Antimicrobial activity against Candida albicans SC5314 incubated for 48 hrs by XTT assay; format: functional; settings: SC5314, 48 h
Procedure, shortened: (§1)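 SC5314 grown overnight at 37 °C in BHI, washed in PBS and resuspended in RPMI-1640 with 0.17 M MOPS at pH 7.0. Cells at 2.5 × 10^3 cells/mL were exposed to serial dilutions from 20 mM DMSO stocks (final DMSO ≤1% v/v) for 48 h at 37 °C. Viability was read by XTT (0.1 mg/mL, 1 h, A492). MIC = lowest concentration giving ≥80% drop in metabolic activity, per CLSI M27-A3.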

[3] = system: Candida albicans; experiment: Potentiation of amphotericin B-induced antimicrobial effect against Candida albicans SC5314 incubated for 48 hrs by XTT assay; format: functional
Procedure, shortened: (§2)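 Checkerboard assay: C. albicans seeded in 96-well format with test compound alone or combined with amphotericin B, in RPMI-1640 plus MOPS, for 48 h at 37 °C. Viability was read by XTT, with MIC = lowest concentration giving ≥80% metabolic reduction. FIC = MIC in combination / MIC alone for each agent; FICI = FICA + FICB.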

[4] = system: Candida albicans; experiment: Growth inhibition of Candida albicans SC5314 assessed as reduction in reduction in metabolic activity incubated for 48 hrs by XTT assay; format: organism-based; settings: SC5314, 48 h; procedure, shortened: as §1
[5] = system: Candida albicans; experiment: Antimicrobial activity against Candida albicans SC5314 in presence of amphotericin B incubated for 48 hrs by XTT assay; format: functional; settings: SC5314, 48 h; procedure, shortened: as §2
[6] = system: Candida albicans; experiment: Potentiation of amphotericin B-induced antimicrobial effect against Candida albicans SC5314 assessed as ratio of MIC for compound plus amphotericin B to MIC for amphotericin B alone incubated for 48 hrs by XTT assay; format: functional; procedure, shortened: as §2
[7] = system: Candida albicans; experiment: Potentiation of amphotericin B-induced antimicrobial effect against Candida albicans SC5314 assessed as ratio of MIC for compound plus amphotericin B to MIC for compound alone incubated for 48 hrs by XTT assay; format: functional; procedure, shortened: as §2

| Structure (SMILES) | MIC80 [2] [µM] | MIC80 [5] [µM] | IC50 [1] [µM] | fractional inhibitory concentration index (FICI) [3] | IC50 [4] [µM] | Ratio [6] | Ratio [7] |
| --- | --- | --- | --- | --- | --- | --- | --- |
| CC[C@H](C)C[C@H](C)C[C@H](C)[C@@H](O[C@@H]1O[C@H](CO)[C@@H](O)[C@H](O)[C@@H]1O)[C@@H](C)/C=C(\C)[C@@H](O)[C@@H](C)/C=C(\C)[C@@H](O)[C@@H](C)/C=C(\C)C(=O)OC[C@@H](O)[C@@H](O)[C@H](O)[C@H](O)CO | > 100 | 5 | 1.1 | <0.3 | > 100 | 0.25 | <0.05 |
| CC[C@H](C)C[C@H](C)C[C@H](C)[C@@H](O[C@@H]1O[C@H](COC(C)=O)[C@@H](O)[C@H](O)[C@@H]1O)[C@@H](C)/C=C(\C)[C@@H](O)[C@@H](C)/C=C(\C)[C@@H](O)[C@@H](C)/C=C(\C)C(=O)OC[C@@H](O)[C@@H](O)[C@H](O)[C@H](O)CO | 50 (≈ 42.5 µg/mL) | 1.25 | 1.5 | 0.28 | 36.3 | 0.25 | 0.03 |
| CC[C@H](C)C[C@H](C)C[C@H](C)[C@@H](O[C@@H]1O[C@H](COC(C)=O)[C@@H](O)[C@H](O)[C@@H]1O)[C@@H](C)/C=C(\C)[C@@H](O)[C@@H](C)/C=C(\C)[C@@H](O)[C@@H](C)/C=C(\C)C(=O)OC[C@@H](O)[C@@H](O)[C@H](O)CO | 50 (≈ 41 µg/mL) | 1.25 | 1.2 | 0.28 | 41 | 0.25 | 0.03 |
| CC[C@H](C)C[C@H](C)C[C@H](C)[C@@H](O[C@@H]1O[C@H](COC(C)=O)[C@@H](O)[C@H](O)[C@@H]1O)[C@@H](C)/C=C(\C)[C@@H](O)[C@@H](C)/C=C(\C)[C@@H](O)[C@@H](C)/C=C(\C)[C@@H](O)[C@@H](C)C(=O)OC[C@@H](O)[C@@H](O)[C@H](O)[C@H](O)CO | 50 (≈ 45.4 µg/mL) | 1.25 | 1.5 | 0.28 | 24.1 | 0.25 | 0.03 |
| CCCCCC#CCC#CCC#CCC#CCCCC(=O)O |  |  | 3.4 |  | > 100 |  |  |

Further lines, with some results ahead:

| MIC80 [2] [µM] | MIC80 [5] [µM] | Structure (SMILES) | IC50 [1] [µM] | fractional inhibitory concentration index (FICI) [3] | IC50 [4] [µM] | Ratio [6] | Ratio [7] |
| --- | --- | --- | --- | --- | --- | --- | --- |
| > 100 | 1.25 | CC[C@H](C)C[C@H](C)C[C@H](C)[C@@H](O[C@@H]1O[C@H](CO)[C@@H](O)[C@H](O)[C@@H]1O)[C@@H](C)/C=C(\C)[C@@H](O)[C@@H](C)/C=C(\C)[C@@H](O)[C@@H](C)/C=C(\C)C(=O)OC[C@@H](O)[C@@H](O)[C@H](O)CO | 1.5 | <0.26 | > 100 | 0.25 | <0.01 |
| > 100 | 5 | CCC(C)CC(C)CC(C)C(O[C@@H]1O[C@H](CO)[C@@H](O)[C@H](O)[C@@H]1O)C(C)/C=C(\C)C(O)C(C)/C=C(\C)C(O)C(C)C(=O)O (stereo partly specified) | 5 | <0.3 | > 100 | 0.25 | <0.05 |
| > 100 | 5 | CC[C@H](C)C[C@H](C)C[C@H](C)[C@@H](O[C@@H]1O[C@H](CO)[C@@H](O)[C@H](O)[C@@H]1O)[C@@H](C)/C=C(\C)[C@@H](O)[C@@H](C)/C=C(\C)[C@@H](O)[C@@H](C)/C=C(\C)[C@@H](O)[C@@H](C)C(=O)O | 2.4 | <0.3 | > 100 | 0.25 | <0.05 |

Source: ChEMBL document CHEMBL3351239, “Polyketide glycosides from Bionectria ochroleuca inhibit Candida albicans biofilm formation” (J Nat Prod, 2014)
